From ChEMBL document CHEMBL3352463, “Brain-penetrant, orally bioavailable microtubule-stabilizing small molecules are potential candidate therapeutics for Alzheimer's disease and related tauopathies” (J Med Chem, 2014)
Activity calls are given as the source filed them. No cut-off for these calls is given here.

Tests used:
[1] = Ratio of drug level in brain to plasma in CD1 mouse at 5 mg/kg, ip after 1 hr by LC-MS/MS system
[2] = Drug level in CD1 mouse brain at 5 mg/kg, ip after 1 hr by LC-MS/MS system; type: ADME, organism-based; design: dose 5 mg/kg, route intraperitoneal; conditions: read-out: Drug uptake
Outline: (§1)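 2-month-old CD1 mice (about 20 g) given 5 mg/kg ip; brain and plasma sampled at 1 h. Hemispheres sonicated in 10 mM ammonium acetate pH 5.7 (1:2 w/v); plasma from EDTA blood spun 4500g, 10 min, 4 °C. Acetonitrile extraction, then UPLC-MS/MS in positive ESI MRM mode. Quantified against spiked standard curves at 0.005–5 μM in matching matrix.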

[3] = Drug level in CD1 mouse plasma at 5 mg/kg, ip after 1 hr by LC-MS/MS system; type: ADME, organism-based; design: dose 5 mg/kg, route intraperitoneal
Outline: as §1

QBI293 [4] = experiment: Induction of microtubule stabilization in human QBI293 cells assessed as increase in acetylated alpha-tubulin at 1 uM after 4 hrs by ELISA relative to vehicle treated control; type: cell-based
Outline: (§2)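 QBI293 cells exposed to compound at 1 μM. Acetylated α-tubulin expressed as fold-change over vehicle-treated cells and over cells given 0.1 μM cevipabulin as positive control. Significance by two-tailed t-test.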

QBI293 [5] = experiment: Induction of microtubule stabilization in human QBI293 cells assessed as increase in acetylated alpha-tubulin at 0.1 uM after 4 hrs by ELISA relative to vehicle treated control; type: cell-based
QBI293 [6] = experiment: Induction of microtubule stabilization in human QBI293 cells assessed as increase in acetylated alpha-tubulin at 1 uM after 4 hrs by ELISA relative to 0.1 uM treated triazolopyrimidines cevipabulin; type: cell-based
Outline: as §2

QBI293 [7] = experiment: Induction of microtubule stabilization in human QBI293 cells assessed as increase in acetylated alpha-tubulin at 100 nM after 4 hrs by immunofluorescence assay relative to control; type: cell-based
Outline: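 QBI293 cells incubated 4 h with test compound (100 nM), colchicine (1 μM) or no compound; acetylated α-tubulin visualized by immunofluorescence to assess microtubule number/organization.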

[8] = target: ATP-dependent translocase ABCB1 (Homo sapiens, UniProt P08183); experiment: Inhibition of human P-glycoprotein expressed in NCI/ADR-RES cells assessed as reduction of calcein-AM transport after 20 mins by fluorescence assay; type: cell-based
[9] = Ratio of drug level in brain to plasma in CD1 mouse at 5 mg/kg, ip after 1 hr by LC-MS/MS system; type: ADME, organism-based; design: dose 5 mg/kg, route intraperitoneal; conditions: brain and plasma, read-out: BPR
Outline: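 CD1 mice (2 months, about 20 g) dosed 5 mg/kg ip; brain and plasma taken at 1 h. Each extracted with acetonitrile and measured by LC-MS/MS MRM against matrix standard curves (0.005–5 μM). Value is the brain concentration divided by the plasma concentration.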

Mus musculus = experiment: Induction of microtubule stabilization in wild type mouse assessed as increase in acetylated alpha-tubulin level in brain at 1 mg/kg, ip after 4 to 6 days; type: functional, organism-based; design: dose 1 mg/kg
Outline: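 Wild-type mice (n = 3 per group) dosed 1 mg/kg ip once daily for 4 or 6 days; acetylated α-tubulin measured in brain homogenates, expressed relative to controls; significance by ANOVA with Dunnett's multiple comparison test.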

[10] = Ratio of AUC for free drug level in brain to plasma in CD1 mouse at 5 mg/kg, ip after 1 hr by LC-MS/MS system; type: ADME, organism-based; design: dose 5 mg/kg, route intraperitoneal; conditions: brain and plasma
[11] = Ratio of AUC for drug level in brain to plasma in CD1 mouse at 5 mg/kg, ip after 1 hr by LC-MS/MS system; type: ADME, organism-based; design: dose 5 mg/kg, route intraperitoneal; conditions: brain and plasma, read-out: Ratio AUC
Outline: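 2-month-old CD1 mice given 5 mg/kg ip; brain hemispheres (homogenized 1:2 w/v in 10 mM ammonium acetate pH 5.7) and EDTA plasma collected over a 16 h time course. Acetonitrile-precipitated supernatants quantified by LC-MS/MS (MRM, positive ESI) with spiked standard curves 0.005–5 μM.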

[12] = Elimination half life in CD1 mouse brain at 5 mg/kg, ip after 1 hr by LC-MS/MS system; type: ADME, organism-based; design: dose 5 mg/kg, route intraperitoneal; conditions: read-out: beta t1/2 (converted)
Outline: (§3)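 Female? no—2-month-old CD1 mice (20 g average) given 5 mg/kg ip; plasma (EDTA blood, centrifuged 4500g, 10 min, 4 °C) and brain hemispheres (homogenized in 10 mM ammonium acetate pH 5.7) sampled over 16 h. Acetonitrile extraction, LC-MS/MS by MRM against spiked standard curves (0.005–5 μM). Half-life from elimination rate constant, slope of ln concentration vs time at 4, 8 and 16 h.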

[13] = Elimination half life in CD1 mouse plasma at 5 mg/kg, ip after 1 hr by LC-MS/MS system; type: ADME, organism-based; design: dose 5 mg/kg, route intraperitoneal; conditions: read-out: beta t1/2 (converted)
Outline: as §3

Chain of ATP-dependent translocase ABCB1 (P08183 whole entry): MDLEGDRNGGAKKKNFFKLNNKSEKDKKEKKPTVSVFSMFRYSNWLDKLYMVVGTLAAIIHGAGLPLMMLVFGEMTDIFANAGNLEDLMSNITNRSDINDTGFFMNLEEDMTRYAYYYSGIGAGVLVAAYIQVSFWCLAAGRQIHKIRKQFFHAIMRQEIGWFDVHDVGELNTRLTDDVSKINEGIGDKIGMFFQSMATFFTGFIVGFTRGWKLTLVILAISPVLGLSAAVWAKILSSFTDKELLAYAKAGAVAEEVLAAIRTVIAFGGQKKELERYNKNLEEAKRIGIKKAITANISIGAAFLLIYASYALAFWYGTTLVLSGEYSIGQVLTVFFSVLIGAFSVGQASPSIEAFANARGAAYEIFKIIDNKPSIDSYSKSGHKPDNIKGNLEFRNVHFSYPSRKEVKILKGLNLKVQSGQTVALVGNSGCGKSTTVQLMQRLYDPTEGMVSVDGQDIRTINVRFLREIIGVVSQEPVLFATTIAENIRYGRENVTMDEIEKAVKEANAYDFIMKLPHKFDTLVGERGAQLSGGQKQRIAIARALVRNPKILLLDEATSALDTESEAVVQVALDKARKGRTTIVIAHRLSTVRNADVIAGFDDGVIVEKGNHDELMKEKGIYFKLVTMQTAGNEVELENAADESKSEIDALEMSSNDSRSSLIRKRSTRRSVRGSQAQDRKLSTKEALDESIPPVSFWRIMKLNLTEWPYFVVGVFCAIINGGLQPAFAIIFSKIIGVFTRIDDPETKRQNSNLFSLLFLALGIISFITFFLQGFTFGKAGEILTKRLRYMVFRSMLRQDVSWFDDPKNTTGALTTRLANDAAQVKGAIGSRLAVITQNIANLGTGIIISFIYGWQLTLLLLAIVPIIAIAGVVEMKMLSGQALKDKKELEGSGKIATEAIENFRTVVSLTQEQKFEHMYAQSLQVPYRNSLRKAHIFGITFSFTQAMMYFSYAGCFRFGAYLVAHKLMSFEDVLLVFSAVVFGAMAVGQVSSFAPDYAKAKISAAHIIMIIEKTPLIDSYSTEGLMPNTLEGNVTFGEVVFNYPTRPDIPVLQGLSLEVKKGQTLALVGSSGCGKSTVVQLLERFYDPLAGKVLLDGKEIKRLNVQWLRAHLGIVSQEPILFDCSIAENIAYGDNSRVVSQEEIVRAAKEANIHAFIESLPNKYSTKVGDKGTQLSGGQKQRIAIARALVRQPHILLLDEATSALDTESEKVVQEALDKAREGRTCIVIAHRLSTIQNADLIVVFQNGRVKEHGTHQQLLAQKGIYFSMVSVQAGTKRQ

Row | SMILES | BPR [1] | concentration at 1 h [2] [nM] | concentration at 1 h [3] [nM] | fold change (FC) (QBI293 [4]) | fold change (FC) (QBI293 [6]) | further results
1 | C[C@H](Nc1c(-c2c(F)cc(OCCCN)cc2F)c(Cl)nc2ncnn12)C(F)(F)F | 0.03 | 40 | 1300 | 26.5 | 3.4 | fold change (FC) (QBI293 [5]): 4.2
2 | COc1ccccc1N1CCN(C(=O)c2cc(=O)c3cc(C)cc(C)c3o2)CC1 | – | – | – | 0.9 | – | –
3 | C[C@H](Nc1c(-c2c(F)cc(OCCCNc3ccccc3)cc2F)c(Cl)nc2ncnn12)C(F)(F)F | 1.6 | 120 | 75 | 1 | – | –
4 | CC(C)c1cccc(C(C)C)c1N1C(=O)c2ccc(O)cc2C1=O | – | – | – | 1 | – | –
5 | CNCCCOc1cc(F)c(-c2c(Cl)nc3ncnn3c2N[C@@H](C)C(F)(F)F)c(F)c1 [CEVIPABULIN] | 0.037 | 92 | 2500 | – | – | Activity (QBI293 [7]): Active; inhibition (INH) [8]: Not Active
6 | CN(C)CCCOc1cc(F)c(-c2c(Cl)nc(-c3ccccn3)nc2NCC(F)(F)F)c(F)c1 | – | – | – | 0.9 | – | –
7 | CC(=O)N(C)CCCOc1cc(F)c(-c2c(Cl)nc3ncnn3c2N[C@@H](C)C(F)(F)F)c(F)c1 | 0.15 | 20 | 200 | 1.3 | – | –
8 | C[C@H](Nc1c(-c2c(F)cc(OCCCF)cc2F)c(Cl)nc2ncnn12)C(F)(F)F | – | – | – | 1.4 | – | –
9 | Cc1nnc(Cl)c(-c2c(F)cc(F)cc2F)c1-c1ccc(Cl)cc1 | – | – | – | 1.5 | – | –
10 | C[C@H](Nc1c(-c2c(F)cc(OCCCNC(=O)C(C)(C)C)cc2F)c(Cl)nc2ncnn12)C(F)(F)F | – | 170 | 1500 | 2.4 | 0.7 | Kp at 1 h [9]: 0.12
11 | C[C@H](Nc1nc(-c2ccccn2)nc(Cl)c1-c1c(F)cc(F)cc1F)C(F)(F)F | – | 1500 | 4300 | 4.2 | 0.9 | –
12 | C[C@H](Nc1c(-c2c(F)cc(OCCCN(C)C)cc2F)c(Cl)nc2ncnn12)C(F)(F)F | – | 1300 | 4900 | 9.1 | 1.3 | Activity (Mus musculus): Active; fold change (FC) (QBI293 [5]): 2; Kp uu at 1 h [10]: 0.09; Kp at 1 h [11]: 0.37; inhibition (INH) [8]: Not Active
13 | COc1ccc(CCN(C)CCCC(C#N)(c2ccc(OC)c(OC)c2)C(C)C)cc1OC (configuration not stated) | – | – | – | – | – | inhibition (INH) [8]: Active
14 | Fc1cc(F)c(-c2c(Cl)nc(-c3cnccn3)nc2NCC(F)(F)F)c(F)c1 | – | – | – | 1.5 | – | –
15 | C[C@H](Nc1c(-c2c(F)cc(OCCCO)cc2F)c(Cl)nc2ncnn12)C(F)(F)F | 2.8 | 78 | 29 | 10.1 | 1.2 | –
16 | NS(=O)(=O)c1ccc(NC(NC(=O)c2ccc(Br)cc2)C(Cl)(Cl)Cl)cc1 (configuration not stated) | – | – | – | 1 | – | –
17 | C[C@H](Nc1nc(-c2cnccn2)nc(Cl)c1-c1c(F)cc(F)cc1F)C(F)(F)F | – | 2900 | 5000 | 2.7 | 0.9 | Activity (Mus musculus): Active; half-life [12]: 15 h; half-life [13]: 15 h; Kp uu at 1 h [10]: 1.7; Kp at 1 h [11]: 0.72; inhibition (INH) [8]: Not Active
18 | C[C@H](Nc1nc(-c2cnccn2)nc(Cl)c1-c1c(F)cc(OCCCN(C)C)cc1F)C(F)(F)F | 0.35 | 860 | 2500 | 4.1 | 0.5 | –
19 | CC(C)Nc1nc2nccnc2c(Cl)c1-c1c(F)cc(F)cc1F | – | – | – | 1 | – | –
20 | C/C1=C/C[C@@H](/C(C)=C/c2csc(C)n2)OC(=O)C[C@H](O)C(C)(C)C(=O)[C@H](C)[C@@H](O)[C@@H](C)CCC1 [EPOTHILONE D] | – | – | – | – | – | Activity (QBI293 [7]): Active; inhibition (INH) [8]: Active
21 | CC(C)Nc1c(-c2c(F)cc(F)cc2F)c(Cl)nc2nccnc12 | – | – | – | 1 | – | –
22 | C[C@H](Nc1c(-c2c(F)cc(OCCCCl)cc2F)c(Cl)nc2ncnn12)C(F)(F)F | 0.88 | 160 | 178 | 1.2 | – | –
23 | C[C@H](Nc1c(-c2c(F)cc(F)cc2F)c(Cl)nc2ncnn12)C(F)(F)F | 0.8 | 2400 | 2800 | 1.3 | 0.4 | –
24 | Cc1nnc(Cl)c(-c2c(F)cc(F)cc2F)c1-c1ccc(Cl)s1 | – | – | – | 1.3 | – | –
25 | C[C@H](Nc1c(-c2c(F)cc(OCCCN3CCOCC3)cc2F)c(Cl)nc2ncnn12)C(F)(F)F | 0.49 | 600 | 1200 | 4.1 | 1.2 | –
26 | CC(=O)NCCCOc1cc(F)c(-c2c(Cl)nc3ncnn3c2N[C@@H](C)C(F)(F)F)c(F)c1 | – | – | – | 4.5 | 1.5 | –
27 | C[C@H](Nc1c(-c2c(F)cc(OCCCNCC(F)(F)F)cc2F)c(Cl)nc2ncnn12)C(F)(F)F | 1.5 | 230 | 160 | 2.1 | 0.6 | –
28 | Fc1cc(F)c(-c2c(Cl)nc(-c3ccccn3)nc2NCC(F)(F)F)c(F)c1 | – | – | – | 1.6 | – | –
